Experimental data reported in ChEMBL document CHEMBL1153086, “N-acylpolyamine inhibitors of HDM2 and HDMX binding to p53” (Bioorg Med Chem, 2009).

How the values were obtained:
[1] = molecular target: E3 ubiquitin-protein ligase Mdm2 (Homo sapiens, UniProt Q00987); assay: Inhibition of HDM2 expressed in Escherichia coli BL21 (DE3) assessed as inhibition of HDM2 binding to p53 protein by fluorescence anisotropy competition method
How it was run: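 Fluorescence anisotropy competition: HDM2(11–119) at 2.2 μM with 30 nM fluorescein-labeled human p53(15–29) (protein in 70-fold molar excess) in 10 mM Tris-HCl pH 7.6, 150 mM NaCl, 0.50 mM EDTA, 2 mM β-mercaptoethanol, incubated room temperature 1 h or 4 °C overnight. Competitor diluted in water from ~10−2 M stocks. Anisotropy read at 25 °C in triplicate; IC50 from nonlinear fit with slope factor.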

Protein Mdm4 = molecular target: T1, Protein Mdm4 (Homo sapiens, UniProt O15151); assay: Inhibition of GST-tagged HDMX expressed in Escherichia coli BL21 (DE3) assessed as inhibition of HDMX binding to p53 protein by fluorescence anisotropy competition method
T1 sequence (O15151 whole entry): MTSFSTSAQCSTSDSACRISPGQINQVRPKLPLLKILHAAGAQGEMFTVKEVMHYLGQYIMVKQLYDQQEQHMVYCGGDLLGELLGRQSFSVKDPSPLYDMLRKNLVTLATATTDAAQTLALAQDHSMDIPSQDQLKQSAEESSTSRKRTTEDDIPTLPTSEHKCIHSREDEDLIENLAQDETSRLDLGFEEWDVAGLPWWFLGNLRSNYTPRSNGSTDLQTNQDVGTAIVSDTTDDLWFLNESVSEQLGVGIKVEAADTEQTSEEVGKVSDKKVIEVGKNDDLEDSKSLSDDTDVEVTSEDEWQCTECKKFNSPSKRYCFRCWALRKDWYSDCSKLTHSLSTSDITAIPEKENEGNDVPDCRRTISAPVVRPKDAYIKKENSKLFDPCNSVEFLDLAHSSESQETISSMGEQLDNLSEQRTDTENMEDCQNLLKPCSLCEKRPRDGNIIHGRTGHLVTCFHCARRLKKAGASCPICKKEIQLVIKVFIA

Sequence of E3 ubiquitin-protein ligase Mdm2 (Q00987 whole entry): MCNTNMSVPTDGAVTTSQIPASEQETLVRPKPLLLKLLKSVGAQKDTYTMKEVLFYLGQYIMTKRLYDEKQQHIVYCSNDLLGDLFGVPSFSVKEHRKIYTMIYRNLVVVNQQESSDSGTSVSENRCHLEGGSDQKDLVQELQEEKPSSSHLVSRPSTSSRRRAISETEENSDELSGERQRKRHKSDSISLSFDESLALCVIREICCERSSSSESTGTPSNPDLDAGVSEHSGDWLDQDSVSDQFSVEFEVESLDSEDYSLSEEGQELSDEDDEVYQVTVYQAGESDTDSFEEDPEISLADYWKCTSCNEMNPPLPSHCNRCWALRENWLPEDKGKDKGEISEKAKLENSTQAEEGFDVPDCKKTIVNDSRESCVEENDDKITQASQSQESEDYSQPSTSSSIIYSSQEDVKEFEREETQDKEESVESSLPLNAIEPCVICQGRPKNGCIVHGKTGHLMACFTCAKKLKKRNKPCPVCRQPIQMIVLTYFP

| Compound | IC50 ([1]; read-out: IC50) [µM] | IC50 (Protein Mdm4; read-out: IC50) [µM] | IC50 [1] | IC50 (Protein Mdm4) |
| --- | --- | --- | --- | --- |
| Cc1ccc(CCNC(=O)N(CC(CCCCN)N(CC(CCC(=O)O)NC(=O)CCC(C)C)C(=O)NCCCC2CCCCC2)C(CCC(=O)O)CN(CCC(N)=O)C(=O)NCCCc2ccc(Br)cc2)cc1 (centres undefined) | 2.3 | 3.2 |  |  |
| NCCCC[C@@H](CN(C(=O)NCCCC1CCCCC1)[C@@H](CCCCN)CN(C(=O)NCCc1ccc(Br)cc1)[C@@H](CCCCN)CN(CCC(N)=O)C(=O)NCCCc1ccc(F)cc1)NC(N)=O |  |  | Not Active | Not Active |
| NCCCCC(CN(C(=O)NCCc1ccc(Br)cc1)C(CCC(=O)O)CN(CCC(N)=O)C(=O)NCCCc1ccc(Br)cc1)N(CC(CCC(=O)O)NC(=O)NCC1CCCCC1)C(=O)NCCCC1CCCCC1 (centres undefined) | 6.6 | 8 |  |  |
| NCCCCC(CN(C(=O)NCCc1ccc(Br)cc1)C(CCC(=O)O)CN(CCC(N)=O)C(=O)NCCCc1ccc(Br)cc1)N(CC(CCC(=O)O)NC(=O)CCC1CCCCC1)C(=O)NCCCC1CCCCC1 (centres undefined) | 2.8 | 7.5 |  |  |
| C=CCNC(=O)NC(CCC(=O)O)CN(C(=O)NCCCC1CCCCC1)C(CCCCN)CN(C(=O)NCCc1ccc(Br)cc1)C(CCC(=O)O)CN(CCC(N)=O)C(=O)NCCCc1ccc(Br)cc1 (centres undefined) | 17 | 10 |  |  |
| NCCCCC(CN(C(=O)NCCc1ccc(Br)cc1)C(CCC(=O)O)CN(CCC(N)=O)C(=O)NCCCc1ccc(Br)cc1)N(CC(CCC(=O)O)NC(=O)Cc1ccccc1)C(=O)NCCCC1CCCCC1 (centres undefined) | 10.5 | 7.6 |  |  |
| Cc1ccc(CCNC(=O)N(CC(CCCCN)N(CC(CCC(=O)O)NC(=O)CCC(C)C)C(=O)NCCCC2CCCCC2)C(CCC(=O)O)CN(CCC(N)=O)C(=O)NCCCc2ccc(F)cc2)cc1 (centres undefined) | 2.9 | 5.1 |  |  |
| CC(C)CCC(=O)N[C@@H](CCCC(=O)O)CN(C(=O)NCCCC1CCCCC1)[C@@H](CCCCN)CN(C(=O)NCCc1ccc(Br)cc1)[C@@H](CCCC(=O)O)CN(CCC(N)=O)C(=O)NCCCc1ccc(F)cc1 | 5.9 | 41 |  |  |
| Cc1ccc(CCNC(=O)N(CC(CCCCN)N(CC(CCC(=O)O)NC(=O)CCC(C)C)C(=O)NCCCC2CCCCC2)C(CCC(=O)O)CN(CCC(N)=O)C(=O)NCCCCc2ccc(F)cc2)cc1 (centres undefined) | 13 | 14 |  |  |
| NCCCCC(CN(C(=O)NCCc1ccc(Br)cc1)C(CCC(=O)O)CN(CCC(N)=O)C(=O)NCCCc1ccc(Br)cc1)N(CC(CCC(=O)O)NC(=O)[C@@H]1CCCN1)C(=O)NCCCC1CCCCC1 (some centres undefined) | 8.2 | 10 |  |  |
| NCCCCC(CN(C(=O)NCCc1ccc(Br)cc1)C(CCC(=O)O)CN(CCC(N)=O)C(=O)NCCCc1ccc(Br)cc1)N(CC(CCC(=O)O)NC(N)=O)C(=O)NCCCC1CCCCC1 (centres undefined) | 6.4 | 6.5 |  |  |
| CC(C)CCC(=O)NC(CCC(=O)O)CN(C(=O)NCCCC1CCCCC1)C(CCCCN)CN(C(=O)NCCc1ccc(Br)cc1)C(CCC(=O)O)CN(CCC(N)=O)C(=O)NCCCc1ccc(Br)cc1 (centres undefined) | 2.8 | 4.1 |  |  |
| CC(C)CCC(=O)NC(CCC(=O)O)CN(C(=O)NCCCC1CCCCC1)C(CCCCN)CN(C(=O)NCCc1ccc(Br)cc1)C(CCC(=O)O)CN(CCC(N)=O)C(=O)NCCCc1ccc(F)cc1 (centres undefined) | 2.6 | 2.7 |  |  |
| CC(C)CCCNC(=O)N(CC(CCC(=O)O)NC(N)=O)C(CCCCN)CN(C(=O)NCCc1ccc(Br)cc1)C(CCC(=O)O)CN(CCC(N)=O)C(=O)NCCCc1ccc(Br)cc1 (centres undefined) | 9.2 | 24 |  |  |
| CC(C)CCCNC(=O)N(CC(CCC(=O)O)NC(N)=O)C(CCCCN)CN(C(=O)NCCc1ccc(Br)cc1)C(CCC(=O)O)CN(CCC(N)=O)C(=O)NCCCc1ccccc1 (centres undefined) | 18 |  |  |  |
| CC(C)CCCNC(=O)N(CC(CCC(=O)O)NC(N)=O)C(CCCCN)CN(C(=O)NCCCc1ccc(Br)cc1)C(CCC(=O)O)CN(CCC(N)=O)C(=O)NCCCc1ccccc1 (centres undefined) | 20 |  |  |  |

| Compound | IC50 ([1]; read-out: IC50) [µM] | IC50 (Protein Mdm4; read-out: IC50) [µM] | IC50 [1] | IC50 (Protein Mdm4) |
| --- | --- | --- | --- | --- |
| NCCCCC(CN(C(=O)NCCc1ccc(Br)cc1)C(CCC(=O)O)CN(CCC(N)=O)C(=O)NCCCc1ccc(Br)cc1)N(CC(CCC(=O)O)NC(N)=O)C(=O)NCCCc1ccccc1 (centres undefined) | 13 | 20 |  |  |
| CC(C)CCNC(=O)N(CC(CCC(=O)O)NC(N)=O)C(CCCCN)CN(C(=O)NCCc1ccc(Cl)cc1)C(CCC(=O)O)CN(CCC(N)=O)C(=O)NCCc1ccccc1 (centres undefined) | > 100 |  |  |  |
| CC(C)CCCNC(=O)N(CC(CCC(=O)O)NC(N)=O)C(CCCCN)CN(C(=O)NCCc1ccc(Cl)cc1)C(CCC(=O)O)CN(CCC(N)=O)C(=O)NCCc1ccc(Cl)cc1 (centres undefined) | 63 |  |  |  |
| Cc1ccc(CCCNC(=O)N(CCC(N)=O)CC(CCC(=O)O)N(CC(CCCCN)N(CC(CCC(=O)O)NC(N)=O)C(=O)NCCCC(C)C)C(=O)NCCc2ccc(Br)cc2)cc1 (centres undefined) | 24 | 36 |  |  |
| CC(C)CCCCNC(=O)N(CC(CCC(=O)O)NC(N)=O)C(CCCCN)CN(C(=O)NCCc1ccc(Br)cc1)C(CCC(=O)O)CN(CCC(N)=O)C(=O)NCCCc1ccc(Br)cc1 (centres undefined) | 13 | 13 |  |  |
| NCCCCC(CN(C(=O)NCCc1ccc(Br)cc1)C(CCC(=O)O)CN(CCC(N)=O)C(=O)NCCCc1ccc(Br)cc1)N(CC(CCC(=O)O)NC(N)=O)C(=O)NCCCc1ccc(Br)cc1 (centres undefined) | 8.2 | 7.5 |  |  |
| CC(C)CCC(=O)NC(CCC(=O)O)CN(CCC1CCC2(CCCCC2)CC1)C(CCCCN)CN(CCCCc1ccc(Br)cc1)[C@@H](CCC(=O)O)CN(CCCCCc1ccc(F)cc1)CCC(N)=O (some centres undefined) | > 100 | > 100 |  |  |
| CC(C)CCCNC(=O)N(CC(CCC(=O)O)NC(N)=O)C(CCCCN)CN(C(=O)NCCc1ccc(Cl)cc1)C(CCC(=O)O)CN(CCC(N)=O)C(=O)NCCc1ccccc1 (centres undefined) | 85 |  |  |  |
| CC(C)CCCNC(=O)N(CC(CCC(=O)O)NC(N)=O)C(CCCCN)CN(C(=O)NCCc1ccc(Cl)cc1)C(CCC(=O)O)CN(CCC(N)=O)C(=O)NCCCc1ccccc1 (centres undefined) | 43 |  |  |  |
| CC(C)CCCNC(=O)N(CC(CCC(=O)O)NC(N)=O)C(CCCCN)CN(C(=O)NCCCc1ccccc1)C(CCC(=O)O)CN(CCC(N)=O)C(=O)NCCc1ccc(Br)cc1 (centres undefined) | 38 |  |  |  |
| CC(C)CCCNC(=O)N(CC(CCC(=O)O)NC(N)=O)C(CCCCN)CN(C(=O)NCCc1ccc(Br)cc1)C(CCC(=O)O)CN(CCC(N)=O)C(=O)NCCc1ccc(Br)cc1 (centres undefined) | 17 | 41 |  |  |
| CC(C)CCCNC(=O)N(CC(CCC(=O)O)NC(N)=O)C(CCCCN)CN(C(=O)NCCc1ccc(Br)cc1)C(CCC(=O)O)CN(CCC(N)=O)C(=O)NCCCc1ccc([N+](=O)[O-])cc1 (centres undefined) | 41 |  |  |  |
| COc1ccc(CCCNC(=O)N(CCC(N)=O)CC(CCC(=O)O)N(CC(CCCCN)N(CC(CCC(=O)O)NC(N)=O)C(=O)NCCCC(C)C)C(=O)NCCc2ccc(Br)cc2)cc1 (centres undefined) | > 100 | > 100 |  |  |
| COc1ccc(CCCNC(=O)N(CC(CCC(=O)O)NC(N)=O)C(CCCCN)CN(C(=O)NCCc2ccc(Br)cc2)C(CCC(=O)O)CN(CCC(N)=O)C(=O)NCCCc2ccc(Br)cc2)cc1 (centres undefined) | 12 | 12 |  |  |
| NCCCCC(CN(C(=O)NCCc1ccc(Br)cc1)C(CCC(=O)O)CN(CCC(N)=O)C(=O)NCCCc1ccc(Br)cc1)N(CC(CCC(=O)O)NC(N)=O)C(=O)NCCCc1ccc([N+](=O)[O-])cc1 (centres undefined) | 10 | 8.1 |  |  |
